The values that follow come from ChEMBL document CHEMBL4373711, “Development of 3,5-Dinitrophenyl-Containing 1,2,4-Triazoles and Their Trifluoromethyl Analogues as Highly Efficient Antitubercular Agents Inhibiting Decaprenylphosphoryl-β-d-ribofuranose 2'-Oxidase” (J Med Chem, 2019).

For orientation: MIC means the smallest concentration in the dilution series that meets the test's criterion for growth inhibition. Usually MIC99 stands for the lowest concentration that inhibits either 99% of growth or 99% of the strains tested, depending on the study. What is called IC50 is the concentration that gives 50% inhibition.

For series [1], the system named is Mycobacterium tuberculosis. Nature of the series: Antitubercular activity against Mycobacterium tuberculosis H37Rv. The class given is functional.
Series [2] deals with Mycobacterium tuberculosis. Description: Antimycobacterial activity against XDR Mycobacterium tuberculosis Praha 131 after 14 days. The class given is functional. The note with it: Praha 131, 336 h. A digest of the protocol:
(§1)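 M. tuberculosis strains (H37Rv and clinical MDR/XDR isolates) tested by microdilution in Šula's semisynthetic medium. Compounds were dissolved in DMSO and tested at 32 to 0.03 µM in twofold steps. Inoculum was a 1.0 McFarland suspension diluted 10-3. Plates were incubated at 37 °C and read at 14 and 21 days.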

The subject of the next series is HepG2. Nature of the series: Cytotoxicity against human HepG2 cells assessed as reduction in cell viability after 48 hrs by CellTiter 96 aqueous one solution assay. The class given is cell-based. To be noted: HepG2, 48 h.
The next series has as its system A-431. Nature of the series: Cytotoxicity against human A431 cells assessed as reduction in cell viability after 48 hrs by CellTiter 96 aqueous one solution assay. The note with it: A-431, 48 h. The class given is cell-based.
Series [3] concerns Mycobacterium kansasii. Nature of the series: Antimycobacterial activity against Mycobacterium kansasii CNCTC My 235/80 after 21 days. The note with it: CNCTC My 235/80, 504 h. The class given is functional. A digest of the protocol: (§2)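 Microdilution in Šula's semisynthetic medium; compounds in DMSO at 32–0.03 µM. Inoculum from 1.0 McFarland suspension diluted 10-4. […] Isoniazid and rifampicin as reference drugs.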

The subject of series [4] is Staphylococcus aureus. Description: Antibacterial activity against Staphylococcus aureus subsp. aureus ATCC 29213 CCM 4223 at highest concentration measured after 24 to 48 hrs by alamar blue dye based broth microdilution assay. Type of series: functional, organism-based. For orientation: Resazurin is reduced to fluorescent resorufin, in cell work by metabolically active cells.

The next series has as its system Candida tropicalis. Description: Antifungal activity against Candida tropicalis ATCC 750 CCM 8264 at highest concentration measured after 24 to 48 hrs by alamar blue dye based broth microdilution assay. The class given is functional, organism-based.
The nature of series [5]: Cytotoxicity against human A431 cells assessed as cell viability at 30 uM after 48 hrs by CellTiter 96 aqueous one solution assay relative to control. The class given is cell-based, A-431. To be noted: read-out: Activity. In short, it runs like this:
(§3)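 HepG2 (DMEM, 10% FBS, 1 mM pyruvate) or A431 (DMEM, 10% FBS) seeded 10,000 cells/well, 24 h at 37 °C, 5% CO2, then 30 µM compound for 48 h. MTS reagent 60 min, absorbance 490 nm, background subtracted; 0.1% DMSO vehicle = 100%, 10% SDS = 0% viability.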

Another series concerns Escherichia coli. Description: Antibacterial activity against Escherichia coli ATCC 25922 CCM 3954 at highest concentration measured after 24 to 48 hrs by alamar blue dye based broth microdilution assay. Type of series: functional, organism-based.
Another series deals with Aspergillus fumigatus. Description: Antifungal activity against Aspergillus fumigatus ATCC 204305 at highest concentration measured after 24 to 48 hrs by alamar blue dye based broth microdilution assay. Type of series: functional, organism-based.
Series [6] concerns Trichophyton interdigitale. Nature of the series: Antifungal activity against Trichophyton interdigitale ATCC 9533 CCM 8377 at highest concentration measured after 72 to 120 hrs by alamar blue dye based broth microdilution assay. The class given is functional.
The subject of the next series is Serratia marcescens. Nature of the series: Antibacterial activity against Serratia marcescens at highest concentration measured after 24 to 48 hrs by alamar blue dye based broth microdilution assay. The class given is functional, organism-based.
Series [7] relates to Mycobacterium tuberculosis. Nature of the series: Antimycobacterial activity against Mycobacterium tuberculosis H37Rv CNCTC My 331/88 after 14 days. Type of series: functional. The note with it: H37Rv CNCTC My 331/88, 336 h. In short, it runs like this:
as §1

Series [8] has as its system Staphylococcus epidermidis. Nature of the series: Antibacterial activity against Staphylococcus epidermidis at highest concentration measured after 24 to 48 hrs by alamar blue dye based broth microdilution assay. Type of series: functional, organism-based.
A short description of series [9]: Genotoxicity in Salmonella typhimurium TA100 at 30 uM in presence of rat liver S9 fraction by Ames test. The note with it: salmonella enterica subsp. enterica serovar typhimurium, s9, 30 µM. Type of series: toxicity, subcellular. A digest of the protocol: (§4)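 Microplate fluctuation Ames reverse-mutation test following kit instructions; TA98 detects frameshift and TA100 base-exchange mutations. Compound at 30 µM final with Aroclor-1254-induced rat liver S9 plus cofactors.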
For orientation: The Ames test detects mutagens through reverse mutation in bacteria.

Another series deals with Candida albicans. Nature of the series: Antifungal activity against Candida albicans ATCC 24433 CCM 8320 at highest concentration measured after 24 to 48 hrs by alamar blue dye based broth microdilution assay. Type of series: functional, organism-based.
The subject of the next series is Enterococcus faecalis. Nature of the series: Antibacterial activity against Enterococcus faecalis ATCC 29212 CCM 4224 at highest concentration measured after 24 to 48 hrs by alamar blue dye based broth microdilution assay. The class given is functional, organism-based.
Series [10] relates to Mycobacterium kansasii. Description: Antimycobacterial activity against Mycobacterium kansasii 6509/96 after 7 days. The class given is functional. To be noted: 6509/96, 168 h. In short, it runs like this: as §2
Series [11] deals with Mycobacterium avium. Description: Antimycobacterial activity against Mycobacterium avium CNCTC My 330/88 after 21 days. To be noted: CNCTC My 330/88, 504 h. Type of series: functional. In short, it runs like this:
(§5)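 M. avium was tested by microdilution in Šula's semisynthetic medium, with compounds dissolved in DMSO and serially diluted from 1000 down to 1. Inoculum was a 1.0 McFarland suspension diluted 10-5. Plates were incubated at 37 °C and read at 14 and 21 days. […] Isoniazid and rifampicin served as standards.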

Series [12] relates to Mycobacterium kansasii. Nature of the series: Antimycobacterial activity against Mycobacterium kansasii CNCTC My 235/80 after 7 days. Type of series: functional. The note with it: CNCTC My 235/80, 168 h. A digest of the protocol: as §2
Series [13] relates to Mycobacterium avium. Description: Antimycobacterial activity against Mycobacterium avium CNCTC My 330/88 after 14 days. The class given is functional. To be noted: CNCTC My 330/88, 336 h. In short, it runs like this: as §5
Series [14] deals with Staphylococcus aureus. Description: Antibacterial activity against methicillin-resistant Staphylococcus aureus subsp. aureus ATCC 43300 CCM 4750 at highest concentration measured after 24 to 48 hrs by alamar blue dye based broth microdilution assay. The class given is functional, organism-based.
Series [15] can be described thus: Cytotoxicity against human HepG2 cells assessed as cell viability at 30 uM after 48 hrs by CellTiter 96 aqueous one solution assay relative to control. The class given is cell-based. To be noted: read-out: Activity. In short, it runs like this: as §3
The subject of a further series is Candida parapsilosis. Nature of the series: Antifungal activity against Candida parapsilosis ATCC 22019 CCM 8260 at highest concentration measured after 24 to 48 hrs by alamar blue dye based broth microdilution assay. Type of series: functional, organism-based.
Series [16] concerns Mycobacterium kansasii. Description: Antimycobacterial activity against Mycobacterium kansasii CNCTC My 235/80 after 14 days. The class given is functional. To be noted: CNCTC My 235/80, 336 h. A digest of the protocol:
as §2

The next series concerns Aspergillus flavus. Nature of the series: Antifungal activity against Aspergillus flavus CCM 8363 at highest concentration measured after 24 to 48 hrs by alamar blue dye based broth microdilution assay. The class given is functional, organism-based.
Series [17] deals with Mycobacterium kansasii. Nature of the series: Antimycobacterial activity against Mycobacterium kansasii 6509/96 after 14 days. To be noted: 6509/96, 336 h. Type of series: functional. A digest of the protocol:
as §2

In a further series the test system is Pseudomonas aeruginosa. Nature of the series: Antibacterial activity against Pseudomonas aeruginosa ATCC 27853 CCM 3955 at highest concentration measured after 24 to 48 hrs by alamar blue dye based broth microdilution assay. The class given is functional, organism-based.
The next series has as its system Klebsiella pneumoniae. Description: Antibacterial activity against Klebsiella pneumoniae at highest concentration measured after 24 to 48 hrs by alamar blue dye based broth microdilution assay. Type of series: functional, organism-based.
A further series deals with Lichtheimia corymbifera. Nature of the series: Antifungal activity against Lichtheimia corymbifera CCM 8077 at highest concentration measured after 24 to 48 hrs by alamar blue dye based broth microdilution assay. The class given is functional, organism-based.
The test system of series [18] is Mycobacterium tuberculosis. Description: Antimycobacterial activity against Mycobacterium tuberculosis H37Rv CNCTC My 331/88 after 21 days. To be noted: H37Rv CNCTC My 331/88, 504 h. The class given is functional. A digest of the protocol: as §1
Series [19] has as its system Mycobacterium tuberculosis. Description: Antimycobacterial activity against XDR Mycobacterium tuberculosis Praha 131 after 21 days. The note with it: Praha 131, 504 h. Type of series: functional. In short, it runs like this: as §1
Series [20] can be described thus: Genotoxicity in Salmonella typhimurium TA98 at 30 uM in presence of rat liver S9 fraction by Ames test. To be noted: salmonella enterica subsp. enterica serovar typhimurium, s9, 30 µM. Type of series: toxicity, subcellular. A digest of the protocol: as §4
For another series, the system named is Pichia kudriavzevii. Nature of the series: Antifungal activity against Candida krusei ATCC 6258 CCM8271 at highest concentration measured after 24 to 48 hrs by alamar blue dye based broth microdilution assay. Type of series: functional, organism-based.
Series [21] has as its system Mycobacterium kansasii. Description: Antimycobacterial activity against Mycobacterium kansasii 6509/96 after 21 days. The class given is functional. The note with it: 6509/96, 504 h. In short, it runs like this:
as §2

In brackets after ≈: the same amount, converted by molar mass. Activity calls are given as the source filed them. Bounds are passed on as bounds.

Compound `COc1nc2ccc(Br)cc2cc1[C@@H](c1ccccc1)[C@@](O)(CCN(C)C)c1cccc2ccccc12` [BEDAQUILINE] came in with a minimum inhibitory concentration (MIC) in series [1] of 0.05 µM (≈ 0.0278 µg/mL).

In the case of `O=[N+]([O-])c1cc(-c2nnc(SCc3ccc(Cl)c(Cl)c3)n2Cc2ccccc2)cc([N+](=O)[O-])c1`, the MIC99 stood at 0.125 µM (≈ 0.0645 µg/mL) in series [2]; 0.25 µM (≈ 0.129 µg/mL) against Mycobacterium kansasii [3]; 0.25 µM (≈ 0.129 µg/mL) in [7]; 0.06 µM (≈ 0.031 µg/mL) against Mycobacterium kansasii [10]; 62 µM (≈ 32 µg/mL) against Mycobacterium avium [11]; 0.25 µM (≈ 0.129 µg/mL) in the series with Mycobacterium kansasii [12]. The MIC99 in the series on Mycobacterium avium [13] stood at 62 µM (≈ 32 µg/mL); with Mycobacterium kansasii [16], 0.25 µM (≈ 0.129 µg/mL); in the series with Mycobacterium kansasii [17] it was 0.125 µM (≈ 0.0645 µg/mL); in series [18], 0.25 µM (≈ 0.129 µg/mL); in series [19] it was 0.25 µM (≈ 0.129 µg/mL); against Mycobacterium kansasii [21], 0.125 µM (≈ 0.0645 µg/mL). The 50% inhibitory concentration (IC50) in the series on HepG2 and in the series on A-431 was above 30 µM throughout. Also, the result (with Staphylococcus aureus [4]; with Candida tropicalis; in the series with Escherichia coli; in the series with Aspergillus fumigatus; in [6]; in the series with Serratia marcescens) was inactive. In addition, the result (in [8]; in the series on Candida albicans; in the series with Enterococcus faecalis; with Staphylococcus aureus [14]; in the series on Candida parapsilosis; in the series with Aspergillus flavus) was inactive. Further, the result with Pseudomonas aeruginosa, in the series on Klebsiella pneumoniae, in the series on Lichtheimia corymbifera and in the series on Pichia kudriavzevii was inactive. The values for the viability at 48 h, 30 µM in series [5] and in [15] were 97% and 103%, respectively. Also, the Activity entry in series [9] is given as “Non-Toxic”; in [20], “Toxic”.
